Source: PubChem BioAssay (Broad Institute)
NSD2 inh: NSD2 (human) methyltransferase inhibition. O96028. NSD2 peptide methylation, AlphaScreen, 120 min. inhibition, % at 12.5 µM. hit rate 0.54% among 310,000. AID 743445
CDK5 inh: blocks human CDK5/p35 kinase activity; inhibition, % at 10 µM; hit rate 0.01% among 330,000; AID 488839; Recombinant CDK5/p35, ADP-Glo luminescence, 60 min; Q00535+Q15078;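 active means highest replicate inhibition of at least 50% and at least 75% of replicates reaching 50%; inconclusive means only one of the two criteria met; inactive means both criteria failed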;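 further: plate controls were DMSO neutral control for no effect and GW8510 at 10 µM for full effect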
DYRK1A inh: inhibitors of rat Dyrk1A kinase; hit rate 0.43% among 310,000; inhibition, % at 12.5 µM; Q63470; ADP-Glo luminescence, NFATc1 peptide;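 further: plate controls were vehicle with enzyme for no effect and no enzyme for full effect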
SR-BI DiI inh: blocks mouse SR-BI lipid uptake from DiI-HDL; Q61009; hit rate 0.96% among 320,000; ldlA[mSR-BI] CHO cells, DiI-HDL uptake fluorescence, 3 h; inhibition, % at 12.5 µM;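 active means mean replicate inhibition of at least 70% and a set share of replicates each scoring 70 or more; inconclusive means meets just one of the two criteria; inactive means fails both criteria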;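 further: 0% = median of neutral control wells and 100% = median of positive control wells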
Target sequence (Q61009 whole entry, looked up): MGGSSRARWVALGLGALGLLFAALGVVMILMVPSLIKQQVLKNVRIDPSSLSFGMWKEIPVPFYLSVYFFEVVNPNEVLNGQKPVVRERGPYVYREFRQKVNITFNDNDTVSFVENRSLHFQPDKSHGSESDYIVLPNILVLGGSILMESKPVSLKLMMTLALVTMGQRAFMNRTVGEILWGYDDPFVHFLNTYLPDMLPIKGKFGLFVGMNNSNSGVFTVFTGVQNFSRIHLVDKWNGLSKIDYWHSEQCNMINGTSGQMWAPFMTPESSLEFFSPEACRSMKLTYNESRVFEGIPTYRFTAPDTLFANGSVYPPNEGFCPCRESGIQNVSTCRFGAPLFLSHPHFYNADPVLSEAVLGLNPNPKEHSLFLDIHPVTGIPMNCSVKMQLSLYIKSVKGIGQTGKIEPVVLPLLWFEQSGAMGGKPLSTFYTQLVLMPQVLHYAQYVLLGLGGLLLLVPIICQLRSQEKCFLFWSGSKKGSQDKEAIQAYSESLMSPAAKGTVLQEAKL
dFosB activator: enhances mouse delta FosB homodimer DNA binding | P13346 | purified delta FosB, TAMRA-CDK5 oligo fluorescence polarization; percent of positive-control signal above neutral wells | activation, % at 25 µM | hit rate 0.99% among 340,000;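 active means mean activation above about 17%, with every replicate also reaching it, limit read from the data, passing the limit was not always enough; inconclusive means only one of the two conditions met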
SR-BI uptake up: enhances SR-BI lipid uptake from DiI-HDL. CHO ldlA[mSR-BI] cells, DiI-HDL uptake fluorescence, 3 h; 100 = double the neutral-control signal. activation, % at 12.5 µM. hit rate 0.096% among 320,000. AID 504775;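 active means mean replicate activation of at least 60% and every replicate at or above 60%; inconclusive means mean or all-replicate condition met, but not both; inactive means mean below 60% and not all replicates reaching 60%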;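 further: 0% = median plate neutral-control signal and 100% = twice that signal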
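Material: SR-BI-overexpressing, LDLR-lacking CHO cells; schedule: compound exposure 3 h, 37 °C; reagent: DiI-labelled HDL at 10 µg/mL final; technique: bottom-read fluorescence, 550/595 nm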
Active calls of the source: *; u = inconclusive; x = no result given. The list is not random: actives were taken first. Their share in the collection is about 2.5%. Unless noted, no stated cut-off is given here; in the data, active means inhibition above about 50%; inactive means the rest.

SMILES | NSD2 inh | CDK5 inh | DYRK1A inh | SR-BI DiI inh | dFosB activator | SR-BI uptake up
Cc1ccsc1C(=O)OCC(=O)NCc1ccc(Cl)cc1 | -1 | 0 | 2 | -27 | 5 | 27
O=C(Nc1cccc([N+](=O)[O-])c1)Nc1cccc([N+](=O)[O-])c1 | 4 | 0 | 4 | 53 | -4 | -53
CC1(C)CC(NC(=O)c2ccc(Cl)c(S(=O)(=O)N(Cc3ccccc3)c3ccccc3)c2)CC(C)(C)N1 | 7 | -1 | 2 | -97 | -98 | 97*
CCCSc1nnc(-c2ccco2)n1C | -4 | x | x | x | x | x
Cc1c(NC(=O)Nc2ccc(Cl)cc2)c(=O)n(-c2ccccc2)n1C | -2 | 0 | -6 | 29 | 6 | -29
O=C(NCCCn1ccnc1)c1cc(Cl)cc(Cl)c1 | 3 | 2 | 1 | -15 | -4 | 15
O=[N+]([O-])c1ccc(O)c(-c2nc(-c3ccccc3)c(-c3cccs3)[nH]2)c1 | 6 | 0 | 3 | 84* | -9 | -84
O=C(N/N=C/c1ccc(O)c(O)c1O)/C(=C/c1ccc([N+](=O)[O-])cc1)NC(=O)c1ccccc1 | -4 | 0 | -2 | 98* | -13 | -98
Nc1cc(=O)[nH]c(SCC(=O)Nc2cc(S(=O)(=O)N3CCCCCC3)ccc2Cl)n1 | -2 | -2 | -1 | 0 | 37* | 0
CCOc1ccc2ccccc2c1/C=N\NC(=O)c1ccc([N+](=O)[O-])cc1 | 0 | 0 | 0 | 78* | 3 | -78
O=C(CCC(=O)Nc1ccccc1)NNC(=O)c1ccccc1Cl | -1 | -1 | -2 | 0 | 3 | 0
Cc1cc(Cn2nnc3ccccc32)c(O)c(C(C)(C)C)c1 | x | 5 | 13 | 24 | -3 | -24
O=C1CN(C(=O)COC(=O)c2ccc(C(F)(F)F)cc2)c2ccccc2N1 | -1 | 0 | 7 | -12 | 3 | 12
COc1cc2c(cc1OC)-c1cc(NC3CCCC3)nc(=O)n1CC2 | -2 | 0 | x | -21 | -4 | 21
COc1cccc(CNS(=O)(=O)c2cc3c4c(c2)CCN4C(=O)CC3)c1 | 1 | 0 | 0 | 20 | -1 | -20
COc1ccc2sc(-c3ccc(SC)cc3)c(-c3ccc(O)cc3)c2c1 | x | 1 | 9 | 76* | -2 | -76
Cc1ccc(S(=O)(=O)N2CCOCC2)cc1C(=O)OCC(=O)N1CCc2ccccc2C1 | 0 | 1 | 2 | 76* | -5 | -76
NC1=NC(=O)/C(=C/c2cccc(-c3ccc(S(N)(=O)=O)cc3)c2)S1 | x | 3 | 10 | -21 | 60* | 21
CCN(CC)S(=O)(=O)c1cccc(NC(=O)/C=C/c2ccc([N+](=O)[O-])cc2)c1 | 0 | 0 | -7 | 76* | -3 | -76
COc1ccc(C(=O)NC(=C(Cl)Cl)S(=O)(=O)c2ccc(C)cc2)cc1 | 0 | -1 | -3 | -17 | 23* | 17
Cc1ccc(NC(=O)c2cc(=O)c3ccccc3o2)cc1S(=O)(=O)N1CCCCC1 | -1 | 2 | x | 80* | -6 | -80
C/C(=N\NC(=O)c1nnn(-c2nonc2N)c1-c1ccccc1)c1ccccc1O | -1 | -1 | 4 | 86* | 33* | -86
Cc1nn2c(NCC(C)C)c3c(nc2c1-c1ccccc1)CCC3 | 4 | -1 | -5 | 19 | -1 | -19
CC12CCC(C(=NO)C1=O)C2(C)C (centres undefined) | x | 0 | x | -23 | 6 | 23
Cn1c(SCc2ccc([N+](=O)[O-])cc2)nnc1-c1ccncc1 | -1 | 0 | -5 | -9 | 2 | 9
SMILES | NSD2 inh | CDK5 inh | DYRK1A inh | SR-BI DiI inh | dFosB activator | SR-BI uptake up
CC(=O)Nc1ccc(S(=O)(=O)Oc2ccc(/C=C3\SC(N)=NC3=O)cc2)cc1 | -2 | -1 | 3 | -31 | 130* | 31
CC1(C)CCCN(C(=O)c2coc(=O)c(Br)c2)C1 | 114* | 0 | -2 | 9 | -3 | -9
O=C(Nc1ccc(Cl)c(Cl)c1)C1CCN(c2ncccn2)CC1 | -3 | x | x | x | x | x
CCN1C(=O)/C(=C/C=C2\N(CC)c3cc(S(=O)(=O)N(C)C)ccc3N2c2ccccc2)SC1=S | 4 | 2 | 1 | x | 91* | x
Cc1cccc(C(=O)OCC(=O)c2ccc3c(c2)NC(=O)CO3)c1 | -1 | 1 | -6 | 0 | -9 | 0
Nc1nonc1C(=O)N/N=C/c1cc(Br)ccc1O | -9 | 0 | -3 | 138* | 1 | -138
